Laboratory results taken from ChEMBL document CHEMBL3091366, “New 5-Aryl-1H-imidazoles display in vitro antitumor activity against apoptosis-resistant cancer models, including melanomas, through mitochondrial targeting” (J Med Chem, 2013).
The source made the active and inactive calls. No cut-off for these calls is given here.

What was measured:
RXF 393 = test: Cytotoxicity against human RXF393 cells assessed as residual growth at 10 uM; type: functional
SF-268 = test: Cytotoxicity against human SF268 cells assessed as residual growth at 10 uM; type: functional
SNB-75 = test: Cytotoxicity against human SNB75 cells assessed as residual growth at 10 uM; type: functional
B16-F10 = test: Cytotoxicity against apoptotic-sensitive mouse B16F10 cells assessed as growth inhibition after 72 hrs by MTT-based colorimetric assay; type: functional, cell-based; settings: B16-F10, 72 h
Procedure, shortened: (§1)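 MTT colorimetric assay, 72 h exposure to the fumarate salt. Read-out is reduction of MTT to formazan by living cells. IC50 is the concentration that reduces the whole cell population by 50%. Six replicates per condition. Where compounds were not tested on every line, apoptosis-sensitive lines were PC3, MCF-7, LoVo and B16F10, and apoptosis-resistant lines were U373, T98G, A549 and SK-MEL-28.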

SW-620 = test: Cytotoxicity against human SW620 cells assessed as residual growth at 10 uM; type: functional
LOX IMVI = test: Cytotoxicity against human LOXIMVI cells assessed as residual growth at 10 uM; type: functional
SK-MEL-28 [1] = test: Cytostatic activity against apoptotic-resistant human SK-MEL-28 cells assessed as increase in cell size at 5 uM after 72 hrs by quantitative videomicroscopy; type: functional, cell-based
Procedure, shortened: (§2)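 SK-MEL-28 cells exposed to 5 µM for 24, 48 and 72 h. Cell cycle was read by flow cytometry with propidium iodide plus TUNEL double staining (APO-Direct kit), in quadruplicate. Videomicroscopy photographed each field every 4 min over 72 h. Global growth is cells at a time point divided by cells at time 0; the treated/control ratio gives GGR. Cell death was judged from morphology. Run twice, in triplicate and in quadruplicate.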

HT-29 = test: Cytotoxicity against human HT-29 cells assessed as residual growth at 10 uM; type: functional
SK-MEL-28 [2] = test: Cytotoxicity against apoptotic-resistant human SK-MEL-28 cells assessed as growth inhibition after 72 hrs by MTT-based colorimetric assay; type: functional, cell-based; settings: Homo sapiens, SK-MEL-28, 72 h; procedure, shortened: as §1
SF-539 = test: Cytotoxicity against human SF539 cells assessed as residual growth at 10 uM; type: functional
Malme-3M = test: Cytotoxicity against human MALME-3M cells assessed as residual growth at 10 uM; type: functional
SK-MEL-28 [3] = test: Effect on mitochondrial morphology in human SK-MEL-28 cells at 5 uM after 24 hrs by MitoTracker Green FM-based fluorescence microscopic analysis; type: functional, cell-based
Procedure, shortened: (§3)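 SKMEL-28 cells seeded on glass coverslips 48 h before treatment at 5 µM (3 to 48 h); two washes, mitochondria stained with 100 nM MitoTracker Green FM in phenol red-free RPMI for 30 min, rinsed twice, viewed by fluorescence microscopy. Three coverslips per condition.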

SK-MEL-28 [4] = test: Cytotoxicity against human SK-MEL-28 cells assessed as residual growth at 10 uM; type: functional
HCC 2998 = test: Cytotoxicity against human HCC2998 cells assessed as residual growth at 10 uM; type: functional
IGROV-1 = test: Cytotoxicity against human IGROV1 cells assessed as residual growth at 10 uM; type: functional
OVCAR-3 = test: Cytotoxicity against human OVCAR3 cells assessed as residual growth at 10 uM; type: functional
NCI-H460 = test: Cytotoxicity against human NCI-H460 cells assessed as residual growth at 10 uM; type: functional
SR = test: Cytotoxicity against human SR cells assessed as residual growth at 10 uM; type: functional
[5] = Cytotoxicity against HLF cells assessed as growth inhibition after 72 hrs by MTT-based colorimetric assay; type: cell-based; settings: Homo sapiens; procedure, shortened: as §1
[6] = Cytotoxicity against human NCI-ADR-RES cells assessed as residual growth at 10 uM; type: functional
CAKI-1 = test: Cytotoxicity against human Caki1 cells assessed as residual growth at 10 uM; type: functional
SK-MEL-2 = test: Cytotoxicity against human SK-MEL-2 cells assessed as residual growth at 10 uM; type: functional
MCF7 = test: Cytotoxicity against apoptotic-sensitive human MCF7 cells assessed as growth inhibition after 72 hrs by MTT-based colorimetric assay; type: functional, cell-based; settings: Homo sapiens, MCF7, 72 h; procedure, shortened: as §1
SK-MEL-28 [7] = test: Induction of ROS production in human SK-MEL-28 cells at 5 uM by DCFH-DA staining-based flow cytometry; type: functional, cell-based; settings: TDE = time-dependent effect
Procedure, shortened: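 SKMEL-28 cells exposed to 5 µM over a time course, washed twice, stained 1 h at 37 °C with 20 µM DCFH-DA in phenol red-free RPMI, washed twice, trypsinized; ROS-driven probe oxidation read as fluorescence by flow cytometry. Run once in quadruplicate; mean ± SEM.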

SK-MEL-28 [8] = test: Increase in cell size of human SK-MEL-28 cells at 5 uM after 24 hrs by MitoTracker Green FM-based fluorescence microscopic analysis; type: functional; procedure, shortened: as §3
[9] = Cytotoxicity against human UO31 cells assessed as residual growth at 10 uM; type: functional, UO-31
HCT-116 = test: Cytotoxicity against human HCT116 cells assessed as residual growth at 10 uM; type: functional
CCRF-CEM = test: Cytotoxicity against human CCRF-CEM cells assessed as residual growth at 10 uM; type: functional
BT-549 = test: Cytotoxicity against human BT549 cells assessed as residual growth at 10 uM; type: functional
SF-295 = test: Cytotoxicity against human SF295 cells assessed as residual growth at 10 uM; type: functional
NCI-H226 = test: Cytotoxicity against human NCI-H226 cells assessed as residual growth at 10 uM; type: functional
NCI-H322M = test: Cytotoxicity against human NCI-H322M cells assessed as residual growth at 10 uM; type: functional
SK-MEL-28 [10] = test: Effect on oxygen consumption in human SK-MEL-28 cells at 10 uM by oxygraphic analysis; type: functional, cell-based
Procedure, shortened: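 Compound added directly at 10 µM to the oxygraph chamber holding SKMEL-28 cells; ROUTINE respiration recorded by Clark-electrode high-resolution respirometry at 37 °C in phenol red-free DMEM with glucose 1 g/L and pyruvate 110 mg/L, with stirring.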

NCI-H23 = test: Cytotoxicity against human NCI-H23 cells assessed as residual growth at 10 uM; type: functional
SK-MEL-28 [11] = test: Cell cycle arrest in apoptotic-resistant human SK-MEL-28 cells at 5 uM after 24 to 72 hrs by double propidium iodide staining-based flow cytometry; type: functional; procedure, shortened: as §2
[12] = Cytotoxicity against human OVCAR5 cells assessed as residual growth at 10 uM; type: functional, OVCAR-5
A549 = test: Cytotoxicity against apoptotic-resistant human A549 cells assessed as growth inhibition after 72 hrs by MTT-based colorimetric assay; type: functional, cell-based; settings: Homo sapiens, A549, 72 h; procedure, shortened: as §1
SK-MEL-28 [13] = test: Effect on oxygen consumption in human SK-MEL-28 cells at 10 uM after 72 hrs by oxygraphic analysis; type: functional, cell-based
Procedure, shortened: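 SKMEL-28 cells pre-incubated 72 h with 10^-5 M compound or untreated; five million cells per chamber in phenol red-free DMEM (glucose 1 g/L, pyruvate 110 mg/L). ROUTINE respiration recorded by high-resolution respirometry (Clark electrode), 37 °C, continuous stirring from chamber closure; O2 consumption slopes taken as routine respiration.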

786-0 = test: Cytotoxicity against human 786-0 cells assessed as residual growth at 10 uM; type: functional

C=CCCCCOc1ccccc1-c1cnc(OCCCCC=C)n1C
Activity (RXF 393): 90.54% | Activity (SF-268): 79.65% | Activity (SNB-75): 81.88% | IC50 (B16-F10): 7 µM | Activity (SW-620): 30.82% | Activity (LOX IMVI): 69.06% | Activity (SK-MEL-28 [1]): Active | Activity (HT-29): 18.11% | IC50 (SK-MEL-28 [2]): 5 µM | Activity (SF-539): 81.04% | Activity (Malme-3M): 62.83% | Activity (SK-MEL-28 [3]): inactive | Activity (SK-MEL-28 [4]): 73.36% | Activity (HCC 2998): 61.08% | Activity (IGROV-1): 62.95% | Activity (OVCAR-3): 51.28% | Activity (NCI-H460): 55.6% | Activity (SR): 30.69% | IC50 [5]: 22 µM | Activity [6]: 30.38% | Activity (CAKI-1): 54.94% | Activity (SK-MEL-2): 46.08% | IC50 (MCF7): 5 µM | Activity (SK-MEL-28 [7]): tde | Activity (SK-MEL-28 [8]): Active | Activity [9]: 69.27% | Activity (HCT-116): 61.02% | Activity (CCRF-CEM): 80.85% | Activity (BT-549): 96.77% | Activity (SF-295): 70.07% | Activity (NCI-H226): 92.21% | Activity (NCI-H322M): 71.99% | Activity (SK-MEL-28 [10]): inactive | Activity (NCI-H23): 76.02% | Activity (SK-MEL-28 [11]): inactive | Activity [12]: 95.17% | IC50 (A549): 7 µM | Activity (SK-MEL-28 [13]): Active | Activity (786-0): 106.84%
